# In PMC12853403 (ACS infectious diseases, 2025):
# Experiments:
# Eg.TRPMPZQ = Eg.TRPMPZQ (Echinococcus granulosus, UniProt W6UVV9); experiment: Ca2+ reporter assay in HEK293 cells, Eg.TRPMPZQ; format: cell-based; details: EC50 at Eg.TRPMPZQ / EC50 at Sm.TRPMPZQ
# [1] = system: E. multilocularis protoscoleces; experiment: Cestode motility assay on protoscoleces; format: cell-based; details: Echinococcus multilocularis, read-out: EC50, motility of E. multilocularis protoscoleces
# Se.TRPMPZQ = experiment: Functional profiling; format: cell-based, Spirometra erinaceieuropaei
# Sm.TRPMPZQ[D1677E] = experiment: Functional profiling at Sm.TRPMPZQ[D1677E] mutant; format: cell-based, Schistosoma mansoni; details: construct lacks the cestode-specific S1 histidine
# Procedure, shortened: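 Transiently transfected HEK293 cells (Lipofectamine-2000) replated after 24 h at 20,000 cells/well. 24 h later, loaded with Fluo-4 NW for 1 h at 37 °C in HBSS with 2.5 mM probenecid and 20 mM HEPES. FLIPR Ca2+ read at room temperature: 20 s baseline, then compound, then 250 s. Peak minus basal, normalized to (±)-PZQ at the same channel. Three-parameter fit, bottom fixed at 0%. EC50 mean ± SEM, n ≥ 3 transfections.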
# [2] = in humans; cited from earlier work
# [3] = cited from earlier work
# [4] = cited from earlier work; remark: listed apart in the source
smiles,measurement,setting,value
O=C(C1CCCCC1)N1CC(=O)N2CCc3ccccc3[C@@H]2C1 [(R)-PZQ],difference in potency between Eg.TRPMPZQ and Sm.TRPMPZQ,Eg.TRPMPZQ,~ 4 fold
same,EC50,[1],7.7 ± 1.3 nM
same,EC50,"Se.TRPMPZQ; read-out: EC50 at Se.TRPMPZQ, mean ± SEM",1000 ± 300 nM
same,efficacy (Bmax) at Se.TRPMPZQ,Se.TRPMPZQ; relative to (R)-PZQ at Eg.TRPMPZQ,17 ± 0.8 % of (R)-PZQ at Eg.TRPMPZQ
O=C(C1CCCCC1)N1CC(=O)N2CCc3ccccc3[C@H]2C1 [(S)-PZQ],difference in potency between Eg.TRPMPZQ and Sm.TRPMPZQ,Eg.TRPMPZQ,~ 100 fold
"O=C(C1CCCCC1)N1CC(=O)N2CCc3ccccc3C2C1 (stereo not shown) [PZQ, praziquantel]",activity at Sm.TRPMPZQ[D1677E] mutant,Sm.TRPMPZQ[D1677E],unable to be activated
same,half time,[2],2 to 3 h
same,agonist character at Se.TRPMPZQ,Se.TRPMPZQ,partial agonist
O=C(C1CCCCC1)N1CC(=O)N2CCCc3ccccc3C2C1 (stereo not shown) [epsiprantel],solubility,[3],very insoluble
same,absorption from the gastrointestinal tract,[4],poorly absorbed
